Assay results from ChEMBL document CHEMBL1933007, “Novel brain penetrant benzofuropiperidine 5-HT₆ receptor antagonists” (Bioorg Med Chem Lett, 2012).
Activity calls are given as the source filed them. No cut-off for these calls is given here.

Key:
[1] = molecular target: 5-hydroxytryptamine receptor 6 (Rattus norvegicus, UniProt P31388); assay: Displacement of [3H]LSD from full length rat 5HT6 receptor
How it was run: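 Radioligand binding with [³H]LSD on membranes from cells expressing full-length rat 5-HT6R.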

[2] = molecular target: T1, 5-hydroxytryptamine receptor 6 (Homo sapiens, UniProt P50406); assay: Displacement of [3H]LSD from full length human 5HT6 receptor
T1 sequence (P50406 whole entry): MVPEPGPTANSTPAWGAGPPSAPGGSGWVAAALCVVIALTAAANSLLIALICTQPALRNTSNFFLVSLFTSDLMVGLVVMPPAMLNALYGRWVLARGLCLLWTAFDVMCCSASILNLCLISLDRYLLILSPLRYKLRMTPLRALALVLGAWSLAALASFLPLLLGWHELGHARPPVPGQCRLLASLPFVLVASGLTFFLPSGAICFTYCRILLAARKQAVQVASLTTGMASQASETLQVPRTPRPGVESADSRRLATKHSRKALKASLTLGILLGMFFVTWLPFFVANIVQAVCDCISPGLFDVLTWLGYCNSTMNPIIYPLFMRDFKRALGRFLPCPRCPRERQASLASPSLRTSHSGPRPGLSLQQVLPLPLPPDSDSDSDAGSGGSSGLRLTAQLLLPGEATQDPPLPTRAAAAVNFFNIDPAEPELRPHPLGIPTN
How it was run: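 Radioligand binding with [³H]LSD on membranes from cells expressing full-length human 5-HT6R.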

[3] = Dissociation constant, pKa of the compound; assay type: physicochemical
How it was run: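 pKa is a calculated value, not a measured one.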

[4] = molecular target: T1, 5-hydroxytryptamine receptor 6; assay: Antagonist activity at human recombinant 5-HT6 receptor expressed human astrocytoma cells assessed as inhibition of 5-HT-induced cAMP accumulation after 10 mins preincubation by HTRF assay
[5] = Half life in rat liver microsomes; assay type: ADME, Microsome
[6] = Half life in dog liver microsomes; assay type: ADME, Canis lupus familiaris, Microsome
[7] = molecular target: Voltage-gated inwardly rectifying potassium channel KCNH2 (Homo sapiens, UniProt Q12809); assay: Inhibition of human ERG by patch express assay
Voltage-gated inwardly rectifying potassium channel KCNH2, sequence (Q12809 whole entry): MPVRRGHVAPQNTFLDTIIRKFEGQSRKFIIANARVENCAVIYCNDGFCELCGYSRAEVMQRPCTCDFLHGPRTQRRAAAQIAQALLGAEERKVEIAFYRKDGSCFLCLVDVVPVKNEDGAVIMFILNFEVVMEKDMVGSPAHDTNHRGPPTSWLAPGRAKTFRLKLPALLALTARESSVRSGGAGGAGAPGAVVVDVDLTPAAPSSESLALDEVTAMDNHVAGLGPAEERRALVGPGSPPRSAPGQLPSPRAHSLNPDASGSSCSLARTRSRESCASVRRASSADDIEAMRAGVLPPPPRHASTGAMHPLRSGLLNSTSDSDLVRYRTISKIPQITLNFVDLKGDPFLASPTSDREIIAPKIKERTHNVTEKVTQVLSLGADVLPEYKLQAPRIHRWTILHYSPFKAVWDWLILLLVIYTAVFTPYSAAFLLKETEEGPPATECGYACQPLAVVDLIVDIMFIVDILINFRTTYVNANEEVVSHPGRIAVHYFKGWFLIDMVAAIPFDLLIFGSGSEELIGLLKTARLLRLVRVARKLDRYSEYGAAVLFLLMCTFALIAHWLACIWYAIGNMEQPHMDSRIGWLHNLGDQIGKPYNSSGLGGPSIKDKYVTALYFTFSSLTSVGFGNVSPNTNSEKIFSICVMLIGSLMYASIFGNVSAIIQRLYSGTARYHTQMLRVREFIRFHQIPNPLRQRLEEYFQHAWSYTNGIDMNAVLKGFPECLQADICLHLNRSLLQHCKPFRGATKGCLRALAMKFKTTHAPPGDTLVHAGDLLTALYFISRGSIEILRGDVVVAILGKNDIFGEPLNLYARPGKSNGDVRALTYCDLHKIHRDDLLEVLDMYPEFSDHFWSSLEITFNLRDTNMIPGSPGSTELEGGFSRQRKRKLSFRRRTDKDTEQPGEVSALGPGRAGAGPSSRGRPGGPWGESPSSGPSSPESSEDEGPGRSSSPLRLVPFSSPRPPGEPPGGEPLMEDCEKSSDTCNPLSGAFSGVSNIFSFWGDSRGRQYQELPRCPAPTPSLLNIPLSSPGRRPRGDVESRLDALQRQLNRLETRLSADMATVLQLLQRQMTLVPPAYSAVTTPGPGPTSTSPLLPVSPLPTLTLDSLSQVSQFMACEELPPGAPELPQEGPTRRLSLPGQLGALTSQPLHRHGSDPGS

[8] = Half life in human liver microsomes; assay type: ADME, Microsome
[9] = Oral bioavailability in rat at 5 mg/kg; assay type: ADME, organism-based; settings: in vivo
Brain = assay: Drug uptake in rat brain at 5 mg/kg, ip after 1 hr; assay type: ADME, organism-based; design: dose 5 mg/kg, route intraperitoneal; settings: in vivo
How it was run: (§1)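 Rats dosed intraperitoneally at 5 mg/kg. Brain concentration measured at 1 h and expressed as a brain-to-plasma ratio.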

[10] = Volume of distribution in rat at 1 mg/kg, iv; assay type: ADME, organism-based; design: dose 1 mg/kg, route intravenous; settings: in vivo
[11] = Plasma clearance in rat at 1 mg/kg, iv; assay type: ADME, organism-based; design: dose 1 mg/kg, route intravenous
[12] = Ratio of drug level in brain to plasma in rat at 5 mg/kg, ip; assay type: ADME, organism-based; design: dose 5 mg/kg, route intraperitoneal; settings: read-out: BPR; how it was run: as §1
Rattus norvegicus [13] = assay: AUC in rat at 5 mg/kg, po after 6 hrs; assay type: ADME, organism-based, Plasma; design: time < 6 hr, dose 5 mg/kg, route oral; settings: in vivo
[14] = Cmax in rat at 5 mg/kg, po; assay type: ADME, organism-based; design: dose 5 mg/kg, route oral; settings: in vivo
[15] = Half life in rat at 1 mg/kg, iv; assay type: ADME, organism-based; design: dose 1 mg/kg, route intravenous; settings: in vivo
Cytochrome P450 2C9 = Cytochrome P450 2C9 (Homo sapiens, UniProt P11712); assay: Inhibition of CYP2C9; assay type: ADME
Cytochrome P450 2C9, sequence (P11712 whole entry): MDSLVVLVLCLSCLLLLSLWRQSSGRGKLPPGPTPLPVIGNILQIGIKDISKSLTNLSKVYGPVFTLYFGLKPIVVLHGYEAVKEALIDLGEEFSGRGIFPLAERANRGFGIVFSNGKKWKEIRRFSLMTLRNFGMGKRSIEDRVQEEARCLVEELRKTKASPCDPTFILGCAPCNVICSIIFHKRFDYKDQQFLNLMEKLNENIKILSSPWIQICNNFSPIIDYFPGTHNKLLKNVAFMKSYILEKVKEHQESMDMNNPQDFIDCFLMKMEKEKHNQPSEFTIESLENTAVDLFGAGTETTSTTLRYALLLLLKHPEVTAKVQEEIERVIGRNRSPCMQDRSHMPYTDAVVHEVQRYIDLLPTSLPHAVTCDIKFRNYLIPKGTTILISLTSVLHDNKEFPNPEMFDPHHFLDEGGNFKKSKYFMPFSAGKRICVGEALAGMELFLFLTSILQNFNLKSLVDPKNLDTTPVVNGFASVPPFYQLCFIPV

Cytochrome P450 1A2 = molecular target: T2, Cytochrome P450 1A2 (Homo sapiens, UniProt P05177); assay: Inhibition of CYP1A2; assay type: ADME
T2 sequence (P05177 whole entry): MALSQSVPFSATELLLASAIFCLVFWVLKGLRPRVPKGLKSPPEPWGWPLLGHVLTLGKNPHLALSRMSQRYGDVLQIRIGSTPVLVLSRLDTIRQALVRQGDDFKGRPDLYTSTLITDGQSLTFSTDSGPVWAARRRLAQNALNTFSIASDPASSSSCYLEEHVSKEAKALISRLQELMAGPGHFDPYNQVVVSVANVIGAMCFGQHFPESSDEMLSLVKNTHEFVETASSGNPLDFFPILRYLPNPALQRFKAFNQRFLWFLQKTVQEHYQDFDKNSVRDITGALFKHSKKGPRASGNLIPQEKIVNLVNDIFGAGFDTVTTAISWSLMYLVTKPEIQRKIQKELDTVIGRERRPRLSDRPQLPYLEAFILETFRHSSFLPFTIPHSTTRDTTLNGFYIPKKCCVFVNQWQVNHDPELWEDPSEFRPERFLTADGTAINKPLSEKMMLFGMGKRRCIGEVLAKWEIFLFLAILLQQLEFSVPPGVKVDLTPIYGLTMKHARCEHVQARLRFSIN

L-type calcium channel = L-type calcium channel (Rattus norvegicus, UniProt P22002+P27732+Q02485); assay: Inhibition of rat L-type calcium channel at 10 uM
Cytochrome P450 2D6 = Cytochrome P450 2D6 (Homo sapiens, UniProt P10635); assay: Inhibition of CYP2D6; assay type: ADME
Cytochrome P450 2D6, sequence (P10635 whole entry): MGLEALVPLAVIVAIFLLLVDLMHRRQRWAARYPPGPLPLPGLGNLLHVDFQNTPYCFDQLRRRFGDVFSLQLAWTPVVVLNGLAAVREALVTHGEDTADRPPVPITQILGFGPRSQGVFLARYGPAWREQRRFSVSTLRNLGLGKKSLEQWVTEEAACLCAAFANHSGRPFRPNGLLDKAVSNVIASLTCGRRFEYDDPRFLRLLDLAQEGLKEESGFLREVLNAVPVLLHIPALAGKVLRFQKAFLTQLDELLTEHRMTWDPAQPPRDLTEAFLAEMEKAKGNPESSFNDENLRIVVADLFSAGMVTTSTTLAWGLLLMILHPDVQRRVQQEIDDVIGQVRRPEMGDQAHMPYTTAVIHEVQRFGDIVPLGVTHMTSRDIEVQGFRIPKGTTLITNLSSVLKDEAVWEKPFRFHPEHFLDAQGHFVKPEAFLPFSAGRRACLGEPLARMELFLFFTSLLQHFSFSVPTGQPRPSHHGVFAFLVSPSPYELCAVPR

Cytochrome P450 3A4 = Cytochrome P450 3A4 (Homo sapiens, UniProt P08684); assay: Inhibition of CYP3A4; assay type: ADME
Cytochrome P450 3A4, sequence (P08684 whole entry): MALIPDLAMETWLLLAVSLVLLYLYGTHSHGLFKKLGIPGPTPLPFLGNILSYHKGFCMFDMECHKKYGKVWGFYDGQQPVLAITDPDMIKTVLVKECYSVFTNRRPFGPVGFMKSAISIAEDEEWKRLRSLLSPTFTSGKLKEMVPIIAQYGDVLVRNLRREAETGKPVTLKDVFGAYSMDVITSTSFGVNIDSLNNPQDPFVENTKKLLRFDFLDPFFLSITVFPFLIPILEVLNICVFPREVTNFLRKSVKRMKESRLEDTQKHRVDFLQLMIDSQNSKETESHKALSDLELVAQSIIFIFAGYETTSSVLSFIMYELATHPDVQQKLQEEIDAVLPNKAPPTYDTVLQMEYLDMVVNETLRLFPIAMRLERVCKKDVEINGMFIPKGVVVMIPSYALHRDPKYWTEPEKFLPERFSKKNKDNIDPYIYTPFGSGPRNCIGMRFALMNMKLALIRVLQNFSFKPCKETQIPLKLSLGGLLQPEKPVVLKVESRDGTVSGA

[16] = molecular target: T3, 5-hydroxytryptamine receptor 2B (Homo sapiens, UniProt P41595); assay: Antagonist activity at 5HT2B receptor; assay type: functional
T3 sequence (P41595 whole entry): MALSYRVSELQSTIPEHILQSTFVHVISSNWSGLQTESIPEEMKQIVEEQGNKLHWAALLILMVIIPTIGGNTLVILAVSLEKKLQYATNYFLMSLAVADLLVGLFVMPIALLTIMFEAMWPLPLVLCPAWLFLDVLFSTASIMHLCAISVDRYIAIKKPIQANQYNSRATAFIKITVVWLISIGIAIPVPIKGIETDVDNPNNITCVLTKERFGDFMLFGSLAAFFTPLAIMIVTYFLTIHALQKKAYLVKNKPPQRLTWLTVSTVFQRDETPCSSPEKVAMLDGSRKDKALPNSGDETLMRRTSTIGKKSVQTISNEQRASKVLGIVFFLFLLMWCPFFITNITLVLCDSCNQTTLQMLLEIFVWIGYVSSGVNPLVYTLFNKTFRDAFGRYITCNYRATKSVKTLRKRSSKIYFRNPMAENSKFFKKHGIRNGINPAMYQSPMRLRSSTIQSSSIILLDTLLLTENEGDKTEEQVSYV

Cytochrome P450 2C19 = Cytochrome P450 2C19 (Homo sapiens, UniProt P33261); assay: Inhibition of CYP2C19; assay type: ADME
Rattus norvegicus [17] = assay: Increase of short-term memory in rat social recognition model at 0.1 to 3 mg/kg, ip; assay type: functional, organism-based
[18] = molecular target: D(3) dopamine receptor (Homo sapiens) (UniProt P35462); settings: 10 uM
D(3) dopamine receptor (Homo sapiens), sequence (P35462 whole entry): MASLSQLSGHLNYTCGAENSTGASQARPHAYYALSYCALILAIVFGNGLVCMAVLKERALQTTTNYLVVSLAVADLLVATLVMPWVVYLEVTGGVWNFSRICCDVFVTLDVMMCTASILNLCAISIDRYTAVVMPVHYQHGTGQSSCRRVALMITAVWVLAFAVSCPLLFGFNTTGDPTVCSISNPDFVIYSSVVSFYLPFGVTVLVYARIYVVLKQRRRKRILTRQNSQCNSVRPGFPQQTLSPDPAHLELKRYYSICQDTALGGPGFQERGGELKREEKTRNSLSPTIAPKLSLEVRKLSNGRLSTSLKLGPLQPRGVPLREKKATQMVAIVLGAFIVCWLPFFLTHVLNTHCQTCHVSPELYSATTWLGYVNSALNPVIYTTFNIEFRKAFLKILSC

[19] = molecular target: T3, 5-hydroxytryptamine receptor 2B; settings: 10 uM
[20] = molecular target: D(2) dopamine receptor (Homo sapiens) (UniProt P14416); settings: 1 uM
D(2) dopamine receptor (Homo sapiens), sequence (P14416 whole entry): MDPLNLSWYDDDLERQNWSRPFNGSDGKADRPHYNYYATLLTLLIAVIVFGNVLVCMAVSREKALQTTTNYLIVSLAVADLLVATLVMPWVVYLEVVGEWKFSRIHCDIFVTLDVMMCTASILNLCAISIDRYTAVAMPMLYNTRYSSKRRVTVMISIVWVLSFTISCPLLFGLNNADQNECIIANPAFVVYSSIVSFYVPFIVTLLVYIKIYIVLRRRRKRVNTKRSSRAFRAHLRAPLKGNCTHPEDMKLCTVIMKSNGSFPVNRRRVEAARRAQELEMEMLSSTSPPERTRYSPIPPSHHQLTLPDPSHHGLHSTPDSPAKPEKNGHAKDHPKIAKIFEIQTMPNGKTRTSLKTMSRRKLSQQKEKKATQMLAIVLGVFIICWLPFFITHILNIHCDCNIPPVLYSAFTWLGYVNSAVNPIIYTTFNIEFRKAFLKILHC

[21] = molecular target: 5-hydroxytryptamine receptor 2A (Homo sapiens) (UniProt P28223); settings: 10 uM
[22] = molecular target: T4, Alpha-2A adrenergic receptor (Homo sapiens) (UniProt P08913); settings: 10 uM
T4 sequence (whole entry): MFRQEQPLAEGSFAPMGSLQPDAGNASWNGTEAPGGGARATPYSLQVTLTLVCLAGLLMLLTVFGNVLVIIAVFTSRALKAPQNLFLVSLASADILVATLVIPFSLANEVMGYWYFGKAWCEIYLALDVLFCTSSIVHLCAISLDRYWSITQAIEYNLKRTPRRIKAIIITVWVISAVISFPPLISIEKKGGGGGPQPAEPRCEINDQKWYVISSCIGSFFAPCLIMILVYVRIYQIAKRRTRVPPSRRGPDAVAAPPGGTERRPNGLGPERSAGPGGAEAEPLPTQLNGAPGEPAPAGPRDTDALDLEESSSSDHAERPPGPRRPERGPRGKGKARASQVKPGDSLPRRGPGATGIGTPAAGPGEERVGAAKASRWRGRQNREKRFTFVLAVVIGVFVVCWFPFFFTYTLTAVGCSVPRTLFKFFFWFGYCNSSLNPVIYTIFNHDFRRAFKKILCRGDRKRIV

[23] = molecular target: T5, Alpha-2B adrenergic receptor (Homo sapiens) (UniProt P18089); settings: 10 uM
T5 sequence (whole entry): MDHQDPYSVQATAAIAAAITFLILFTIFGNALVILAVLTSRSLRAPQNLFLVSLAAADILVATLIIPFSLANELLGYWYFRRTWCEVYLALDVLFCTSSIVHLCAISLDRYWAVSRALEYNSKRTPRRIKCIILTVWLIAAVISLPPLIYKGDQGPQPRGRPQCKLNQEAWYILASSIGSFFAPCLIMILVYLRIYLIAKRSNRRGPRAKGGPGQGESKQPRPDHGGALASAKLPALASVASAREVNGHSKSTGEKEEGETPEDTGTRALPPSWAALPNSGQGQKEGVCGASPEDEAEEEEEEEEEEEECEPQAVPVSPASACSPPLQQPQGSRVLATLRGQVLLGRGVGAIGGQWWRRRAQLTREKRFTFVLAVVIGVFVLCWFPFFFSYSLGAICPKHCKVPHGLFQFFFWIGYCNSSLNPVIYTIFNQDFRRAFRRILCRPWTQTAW

5-hydroxytryptamine receptor 6 (Rattus norvegicus, UniProt P31388), sequence (P31388 whole entry): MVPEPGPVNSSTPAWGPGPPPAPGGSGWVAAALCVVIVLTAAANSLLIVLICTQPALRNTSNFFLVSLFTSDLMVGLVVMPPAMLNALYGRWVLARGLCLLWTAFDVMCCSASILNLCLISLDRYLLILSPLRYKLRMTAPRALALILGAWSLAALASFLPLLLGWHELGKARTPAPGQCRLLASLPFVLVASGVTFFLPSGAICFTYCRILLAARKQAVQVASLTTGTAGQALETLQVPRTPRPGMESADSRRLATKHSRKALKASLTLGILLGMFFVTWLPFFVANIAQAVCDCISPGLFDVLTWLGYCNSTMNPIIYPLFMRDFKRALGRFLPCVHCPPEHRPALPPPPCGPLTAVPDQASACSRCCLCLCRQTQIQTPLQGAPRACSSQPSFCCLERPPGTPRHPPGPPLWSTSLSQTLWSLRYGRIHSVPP

Question: What does the source list for `O=S(=O)(c1cccc(F)c1)c1ccc2c3c(oc2c1)C1(CCOC1)NCC3` (racemic)?
Answer: Ki [1]: 132 nM; Ki [2]: 22.3 nM; pKa [3]: 7.5; IC50 [4]: 32 nM

Question: With `O=S(=O)(c1cccc(F)c1)c1ccc2c3c(oc2c1)CNCC3` as the molecule, how does the Ki [1] read?
Answer: The Ki was 6.9 nM.

Question: What about the half-life [5] of the same molecule?
Answer: The half-life was under 5 min.

Question: And the half-life [6]?
Answer: The half-life was 10.3 min.

Question: And the Ki [2]?
Answer: The Ki was 1.6 nM.

Question: And the IC50 [4]?
Answer: Its IC50 is 3.6 nM.

Question: With `O=S(=O)(c1ccc(F)cc1)c1ccc2c3c(oc2c1)CNCC3` as the molecule, how does the Ki [2] read?
Answer: Its Ki is 22 nM.

Question: For `O=S(=O)(c1cccc(F)c1)c1ccc2c3c(oc2c1)C1(CCCOC1)NCC3` (racemic), which Ki [1] is on record?
Answer: Its Ki is 38.3 nM.

Question: What about the IC50 [7] of the same molecule?
Answer: Its IC50 is 13.6 µM.

Question: Which results are given for `CC1(C(F)F)NCCc2c1oc1cc(S(=O)(=O)c3cccc(F)c3)ccc21` (stereo unspecified)?
Answer: Ki [1]: 183 nM; pKa [3]: 6.2

Question: Which results are given for `O=S(=O)(c1cccc(F)c1)c1ccc2c3c(oc2c1)C1(CCOCC1)NCC3`?
Answer: half-life [8]: 19 min; bioavailability [9]: 6%; Drug uptake (Brain): 979 nmol/g; Ki [1]: 14 nM; Vd [10]: 1.4 L/kg; half-life [5]: 25 min; half-life [6]: > 40 min; Ki [2]: 2.1 nM; IC50 [7]: > 30 µM; clearance [11]: 17 mL/min/kg; pKa [3]: 7.4; Kp [12]: 3.3; AUC (Rattus norvegicus [13]): 368 ng·h/mL; Cmax [14]: 84 ng/mL; half-life [15]: 54 min; IC50 [4]: 6.8 nM

Question: For `CC1(C)NCCc2c1oc1cc(S(=O)(=O)c3ccccc3)ccc21`, which Ki [1] is on record?
Answer: Its Ki is 41 nM.

Question: And the Ki [2]?
Answer: Its Ki is 7.7 nM.

Question: What about the IC50 [4] of the same molecule?
Answer: Its IC50 is 34 nM.

Question: What does the source list for `CC1(C)NCCc2c1oc1cc(S(=O)(=O)c3cccc(F)c3)ccc21`?
Answer: half-life [8]: > 40 min; bioavailability [9]: 15%; Drug uptake (Brain): 1620 nmol/g; Ki [1]: 19 nM; Vd [10]: 5.5 L/kg; half-life [5]: 16 min; half-life [6]: 32 min; Ki [2]: 2.9 nM; clearance [11]: 82 mL/min/kg; Kp [12]: 7.7; AUC (Rattus norvegicus [13]): 149 ng·h/mL; Cmax [14]: 35 ng/mL; half-life [15]: 54 min; IC50 [4]: 11.7 nM

Question: What does the source list for `O=S(=O)(c1ccccc1)c1ccc2c3c(oc2c1)CNCC3`?
Answer: Ki [1]: 9.8 nM; Ki [2]: 2.7 nM; IC50 [4]: 8.5 nM

Question: With `COCC1(C)NCCc2c1oc1cc(S(=O)(=O)c3cccc(F)c3)ccc21` (stereo unspecified) as the molecule, how does the Ki [1] read?
Answer: Its Ki is 113 nM.

Question: And the Ki [2]?
Answer: The Ki was 18 nM.

Question: And the pKa [3]?
Answer: Its pKa is 7.5.

Question: What does the source list for `O=S(=O)(c1cccc(F)c1)c1ccc2c3c(oc2c1)C1(CCCOC1)NCC3` (stereo in doubt; 2) [listing 1 of 2 here]?
Answer: IC50 (Cytochrome P450 2C9): 1900 nM; IC50 (Cytochrome P450 1A2): > 30 µM; half-life [8]: 30 min; inhibition at 10 µM (L-type calcium channel): > 50%; bioavailability [9]: 36%; Drug uptake (Brain): 1660 nmol/g; Ki [1]: 16.9 nM; IC50 (Cytochrome P450 2D6): > 30 µM; IC50 (Cytochrome P450 3A4): > 30 µM; Vd [10]: 4 L/kg; IC50 [16]: 1500 nM; half-life [5]: 25 min; half-life [6]: > 40 min; IC50 [7]: 12 µM; clearance [11]: 32 mL/min/kg; Kp [12]: 2; AUC (Rattus norvegicus [13]): 974 ng·h/mL; IC50 (Cytochrome P450 2C19): > 30 µM; Cmax [14]: 210 ng/mL; half-life [15]: 84 min

Question: What does the source list for `O=S(=O)(c1ccccc1)c1ccc2oc3c(c2c1)CCNC3`?
Answer: Ki [1]: 156 nM; Ki [2]: 46 nM

Question: Which IC50 [7] does the source give for `O=S(=O)(c1cccc(F)c1)c1ccc2c3c(oc2c1)C1(CCCOC1)NCC3` (stereo in doubt; 3) here?
Answer: The IC50 was 9.6 µM.

Question: And the pKa [3]?
Answer: Its pKa is 7.5.

Question: What does the source list for `COc1cccc(S(=O)(=O)c2ccc3c4c(oc3c2)C(C)(C)NCC4)c1`?
Answer: Ki [2]: 17.5 nM; IC50 [4]: 68.6 nM

Question: Which Ki [2] does the source give for `CC1(C(F)(F)F)NCCc2c1oc1cc(S(=O)(=O)c3cccc(F)c3)ccc21` (stereo unspecified) here?
Answer: Its Ki is 139 nM.

Question: And the pKa [3]?
Answer: The pKa was 5.7.

Question: For `COc1cccc(S(=O)(=O)c2ccc3c4c(oc3c2)CNCC4)c1`, which Ki [1] is on record?
Answer: Its Ki is 34 nM.

Question: And the Ki [2]?
Answer: The Ki was 5.6 nM.

Question: And the IC50 [4]?
Answer: Its IC50 is 21 nM.

Question: Which results are given for `O=S(=O)(c1cccc(F)c1)c1ccc2c3c(oc2c1)C1(CCCOC1)NCC3` (stereo in doubt; 2) [listing 2 of 2 here]?
Answer: Activity (Rattus norvegicus [17]): Active; inhibition [18]: > 50%; inhibition [19]: > 50%; inhibition [20]: > 50%; inhibition [21]: > 50%; inhibition [22]: > 50%; inhibition [23]: > 50%
